Assay outcomes: PubChem BioAssay, several laboratories
HCT116 bCat-KO – primary screen for growth suppressors in beta-catenin knockout HCT116 cells (colon tumor, human); viability, % at 10 µM; HCT116 beta-catenin knockout viability, CellTiter-Glo, 60 h; active compounds read low; 140,000 tested, 1.5% active;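 active = viability at or under a set limit, the compound median less 4 SD, cut at about 6% in these data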
TNAP inh noacc – human TNAP enzyme inhibitors, primary screen, biochemical, luminescent, no phosphate acceptor, uHTS. Alkaline phosphatase, tissue-nonspecific isozyme (Homo sapiens), P05186. purified TNAP, CDP-star luminescence, 30 min. inhibition, % at 20 µM. 200,000 tested, 0.26% active. AID 1012, 2008;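 active = tissue-nonspecific alkaline phosphatase inhibition above about 50% at 20 µM in the single-dose screen, limit read from the data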
Target sequence (P05186 whole entry, looked up): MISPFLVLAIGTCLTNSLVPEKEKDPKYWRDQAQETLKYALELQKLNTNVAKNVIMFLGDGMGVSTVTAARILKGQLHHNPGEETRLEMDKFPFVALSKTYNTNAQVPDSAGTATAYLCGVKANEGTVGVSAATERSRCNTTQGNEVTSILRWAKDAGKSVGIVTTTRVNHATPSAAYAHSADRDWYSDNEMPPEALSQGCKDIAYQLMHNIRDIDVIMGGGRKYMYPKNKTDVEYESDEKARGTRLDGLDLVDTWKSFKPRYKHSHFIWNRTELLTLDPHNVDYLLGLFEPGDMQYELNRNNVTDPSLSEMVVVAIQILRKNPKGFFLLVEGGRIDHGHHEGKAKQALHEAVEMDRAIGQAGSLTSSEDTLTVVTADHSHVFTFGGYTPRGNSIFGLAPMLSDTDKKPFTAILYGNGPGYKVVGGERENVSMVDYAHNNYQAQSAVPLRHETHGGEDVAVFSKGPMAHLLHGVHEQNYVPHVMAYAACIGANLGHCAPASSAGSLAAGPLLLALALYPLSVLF
TNAP inh hi DEA – human TNAP enzyme inhibitors, primary screen, biochemical, luminescent, high phosphate acceptor level, uHTS; Alkaline phosphatase, tissue-nonspecific isozyme (Homo sapiens), P05186; purified TNAP, CDP-star luminescence, 1 M DEA; inhibition, % at 20 µM; 200,000 tested, 0.03% active; AID 1135, 2008;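 active = over 50% inhibition of tissue-nonspecific alkaline phosphatase at 20 µM in the single-dose screen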
L major viab – Leishmania major promastigote growth inhibition, primary screen; Leishmania major promastigotes, resazurin fluorescence viability; inhibition, % at 10 µM; 200,000 tested, 9% active; AID 1063, 2008; in the data active = inhibition above about 50%;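 note: promastigotes grown with compound for 44 hours at 28 °C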
HCT116 PTEN-null – growth suppression of PTEN-null HCT116, primary screen, cell-based, CellTiter-Glo. HCT116 PTEN-null viability, 60 h; active compounds read low. viability, % at 10 µM. 140,000 tested, 1.2% active;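 active = viability at or below a set limit, 4 SD under the median of all tested compounds, cut at about 3.7% in these data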;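 note: PTEN knockout HCT116 line with beta catenin targeted HCT116 as companion control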
TNAP act hiacc – TNAP activators at high phosphate acceptor level, primary screen, biochemical, luminescence, uHTS; Alkaline phosphatase, tissue-nonspecific isozyme (Homo sapiens), P05186; purified TNAP, CDP-star luminescence, 1 M DEA, 30 min; active compounds read high; 0 = EDTA background, 1 = DMSO-only activity; activation factor at 20 µM; 200,000 tested, under 10 active;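 active = activation factor at least 2 at 20 µM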
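Dosing: 20 µM single point. System: human TNAP. Amount: TNAP 1/800 final. Incubation: 30 min, room temperature. Read-out: TNAP activation factor scaled between EDTA and DMSO control wells. Signal: luminescence from CDP-star hydrolysis. Medium: 1 M DEA, pH 9.8, Mg2+, Zn2+. Control set: EDTA negative control, DMSO positive control.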
Large screens that a line does not name were inactive. Sampled rows, rich in hits. Any-hit rate of the full collection: about 9.6%.

Cc1cc(N2CCN(c3nc(-c4ccc([N+](=O)[O-])cc4)cs3)CC2)c2ccccc2n1	none (no result: HCT116 bCat-KO, HCT116 PTEN-null)
CCN(CC)CC#CCC(O)(c1ccccc1)C1CCCCC1 (stereo unspecified)	none (no result: HCT116 bCat-KO, HCT116 PTEN-null)
COc1ccc(S(=O)(=O)Nc2cc3c4c(oc3c3ccccc23)CC(C)(C)CC4=O)cc1	L major viab 100
Nc1cccc(Nc2nc(OC(C(F)(F)F)C(F)(F)F)nc(OC(C(F)(F)F)C(F)(F)F)n2)c1	HCT116 PTEN-null 2.4
Cc1ncc(CN2CCC(CO)(Cc3ccccc3)CC2)s1	L major viab 89 (no result: HCT116 bCat-KO, HCT116 PTEN-null)
COc1ccc(NC(=O)CSc2nnc(C3CC3)n2N)cc1	none
O=C(/C(=C\c1ccccc1)c1nc2ccccc2[nH]1)c1ccc(Cl)cc1	HCT116 bCat-KO 2.2, L major viab 100.2, HCT116 PTEN-null 1.9
CCCCN1C(=O)/C(=C/C=C2\SCCN2C)SC1=S	TNAP inh hi DEA 52 (no result: HCT116 bCat-KO, HCT116 PTEN-null)
COc1cccc(NC(=S)N2CCN(C/C=C/c3ccccc3)CC2)c1	L major viab 95
CCN(CC(=O)Nc1ccc2c(c1)OCO2)Cc1nc2ccccc2c(=O)[nH]1	none
CCC(c1nnnn1Cc1ccc(F)cc1)N1CCN(C2CCCCC2)CC1 (stereo unspecified)	none
COc1ccc(CN(C(=S)Nc2ccccc2)C2CC(=O)N(c3ccc(F)cc3)C2=O)cc1 (stereo unspecified)	L major viab 91
OC(COCCC12CC3CC(CC(C3)C1)C2)CN1CCCC1 (stereo unspecified)	L major viab 91 (no result: HCT116 bCat-KO, HCT116 PTEN-null)
Cc1cc(C)cc(NC(=O)c2cnn(-c3ccccc3)c2C2CCNCC2)c1	none (no result: HCT116 bCat-KO, HCT116 PTEN-null)
CCN(CC)CCNC(=O)c1ccc(N)cc1	none
O=C1COc2ccc(C(=O)COC(=O)CNC(=O)c3ccco3)cc2N1	none (no result: HCT116 bCat-KO, HCT116 PTEN-null)
C/C(=N/N=C/c1ccc(N(C)C)cc1)c1ccccc1	L major viab 80
COc1ccccc1NCc1nnc(SCC(=O)N/N=C/c2ccco2)n1-c1ccc(Cl)cc1Cl	none
O=C(Nc1ccccc1-c1ccccc1)NC1CC2CCCC(C1)N2CCc1ccccc1 (stereo unspecified)	L major viab 72
CN(c1ccccc1)S(=O)(=O)c1ccc(NC(=O)c2ccccc2)cc1	none
O=C1/C(=C/c2ccncc2)CCC/C1=C\c1ccncc1	L major viab 101 (no result: HCT116 bCat-KO, HCT116 PTEN-null)
CN1CCN(Cc2nc3ccccc3c(=O)n2Cc2nc(-c3ccc([N+](=O)[O-])cc3)cs2)CC1	HCT116 bCat-KO 0.8, L major viab 100.5, HCT116 PTEN-null 0.5
O=C(CN(Cc1ccccc1)S(=O)(=O)c1ccc(Br)cc1)NCc1ccco1	L major viab 99.9 (no result: HCT116 PTEN-null)
COc1ccc(CCN(C(=S)Nc2ccccc2)C2CC(=O)N(c3ccccc3)C2=O)cc1 (stereo unspecified)	none
Oc1ccc(/C=N/Nc2nc(N3CCCCCC3)nc(N3CCCCCC3)n2)c(O)c1	none (no result: HCT116 bCat-KO, HCT116 PTEN-null)
CC(C)CCn1nc(C(=O)Nc2nc3c(s2)CCCC3)c2ccccc2c1=O	L major viab 65
O=S(=O)(NC1CCCCC1Oc1ccccc1)c1ccccc1 (stereo unspecified)	none
COc1ccccc1NC(=S)NCc1cccnc1	L major viab 68.3
COc1ccc(-n2c(COc3cccc4ccccc34)nnc2SCC#N)cc1	L major viab 55.3
COc1ccc(NC(=O)c2cc(-c3ccccc3)nc3c2c(C)nn3-c2ccccc2)c(OC)c1	L major viab 84
CCc1nnc(NC(=O)c2ccc(S(=O)(=O)N(CC(C)C)CC(C)C)cc2)o1	L major viab 96.3
NC(=O)COc1ccc2oc(-c3ccccc3)cc(=O)c2c1	none (no result: HCT116 bCat-KO, HCT116 PTEN-null)
C/C(=N\NC(=O)CNC(=O)c1ccc2c(c1)OCO2)c1ccco1	L major viab 53.0
CCOC(=O)C1=C(CBr)NC(=O)NC1C (stereo unspecified)	none (no result: HCT116 bCat-KO, HCT116 PTEN-null)
COc1cccc(-c2noc(-c3ccc(Br)o3)n2)c1	none (no result: HCT116 bCat-KO, HCT116 PTEN-null)
O=C(NCc1ccco1)c1cccc(S(=O)(=O)N2CCCCC2)c1	none
C=CCCCCCCCCc1nc(=S)[nH][nH]1	L major viab 52.8
COc1ccccc1OCCOCCOc1ccc(C)cc1Br	none
CCc1ccc(NC(=O)COC(=O)c2ccc(Cl)c(S(=O)(=O)N3CCCCCC3)c2)cc1	L major viab 63
COc1cc(NC(=O)c2ccc(COc3ccccc3Br)o2)cc(OC)c1OC	L major viab 68
Oc1ccc(CNC2CCCCC2)cc1	L major viab 90
Cc1sc(Cc2nc(O)cs2)nc1-c1ccccc1	none (no result: HCT116 bCat-KO, HCT116 PTEN-null)
COc1ccc(NC(=O)c2nn(C)c(=O)c3ccccc23)cc1S(=O)(=O)Nc1ccccc1Cl	L major viab 60 (no result: HCT116 bCat-KO, HCT116 PTEN-null)
CC(=C1C(=O)c2ccccc2C1=O)N1CCN(C/C=C/c2ccccc2)CC1	L major viab 83
O=C(Cn1nnc2ccccc2c1=O)NCCc1ccc(F)cc1	none
Cc1cc(N/N=C/c2ccccc2Cl)nc(NCc2ccccc2)n1	L major viab 86
CC(=O)NCCc1nc2ccccc2n1CCc1ccccc1	none (no result: HCT116 bCat-KO, HCT116 PTEN-null)
CCN1CCN(CC(O)COCc2cc(OC)c(OC)c(OC)c2)CC1 (stereo unspecified)	none (no result: HCT116 bCat-KO, HCT116 PTEN-null)
O=C(NCc1ccccc1)c1cccc(NC(=O)c2ccco2)c1	L major viab 98
CC1CCN(CCCCOc2ccccc2[N+](=O)[O-])CC1	L major viab 89.5
COc1ccc(Cn2nnnc2C(c2cc3cc(C)ccc3[nH]c2=O)N2CCOCC2)cc1 (stereo unspecified)	none
Cc1cccnc1Nc1nc(-c2ccc(O)cc2)cs1	L major viab 99
CCOC(=O)C1CCN(Cc2nc3ccccc3c(=O)n2-c2ccc(F)cc2)CC1	none
Cc1ccc(S(=O)(=O)/C(C#N)=C/c2c(Oc3ccc(Cl)cc3)nc3c(C)cccn3c2=O)cc1	HCT116 bCat-KO 2.7, L major viab 77, HCT116 PTEN-null 2.0
CCOC(=O)c1cc([N+](=O)[O-])c([N+](=O)[O-])cc1NC(C)=O	L major viab 71
C[C@@H]1CN(C(=O)c2nc3ccc(Cl)cn3c2CNCC[C@@H]2C[C@@H]3C=C[C@H]2C3)C[C@H](C)O1	none (no result: HCT116 bCat-KO, HCT116 PTEN-null)
Cc1ccc(S(=O)(=O)N(Cc2ccccc2)Cc2ccco2)cc1	L major viab 88.4
COc1ccc(CCNC(=O)c2cc(-c3ccncc3)nc3c(Cl)cccc23)cc1OC	L major viab 51 (no result: HCT116 bCat-KO, HCT116 PTEN-null)
CCn1cc(C(=O)NC2CCC(C)CC2)c(=O)c2cc(S(=O)(=O)N3CCCCC3)ccc21 (stereo unspecified)	L major viab 76
